Test results from ChEMBL document CHEMBL1777756, “Discovery of Novel Benzo[a]phenoxazine SSJ-183 as a Drug Candidate for Malaria” (ACS Med Chem Lett, 2010).
Calls of active or inactive are those of the source. No cut-off for these calls is given here.

Experiments:
[1] = Selectivity ratio of IC50 for Plasmodium falciparum K1 to IC50 for Trypanosoma brucei rhodesiense; format: functional
Trypanosoma cruzi [2] = experiment: Antiparasitic activity against Trypanosoma cruzi; format: functional, organism-based
Plasmodium berghei [3] = experiment: Antimalarial activity against Plasmodium berghei NK-65 infected in ICR mouse assessed as inhibition of parasitemia at 100 mg/kg, po administered as single dose on day 1 measured on day 4; format: functional
Procedure, shortened: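 Compound was formulated at 100 mg/kg in 5% glucose/10% ethanol or in 7% Tween 80/3% ethanol. The suspension was given as a single oral dose on day 1 to female ICR mice infected with P. berghei NK-65. Parasitemia was determined on day 4 after infection. Treated-group mean is expressed as percent difference from the control-group mean.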

Leishmania donovani [4] = experiment: Antiparasitic activity against Leishmania donovani; format: functional, organism-based
Plasmodium berghei [5] = experiment: Antimalarial activity against Plasmodium berghei ANKA expressing green fluorescent protein infected in NMRI mouse assessed as survival days at 30 mg/kg, po qd administered for 3 consecutive days; format: functional
Procedure, shortened: (§1)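 Female NMRI mice infected with GFP-expressing P. berghei ANKA were dosed orally once daily for three consecutive days, 3 mice per dose level, in 2 to 3 independent experiments. Parasitemia was read on day 4 post-infection, and mean survival days were recorded along with the percentage of cured animals.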

Plasmodium falciparum = experiment: Antimalarial activity against chloroquine and pyrimethamine resistant Plasmodium falciparum K1; format: functional, organism-based
Procedure, shortened: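 IC50 was determined in vitro against the chloroquine- and pyrimethamine-resistant P. falciparum K1 strain. Values are the mean of two independent assays.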

[6] = Toxicity in rat at 1000 mg/kg by micronucleus test; format: organism-based; design: dose 1000 mg/kg; settings: in vivo
Procedure, shortened: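 In vivo micronucleus test in rats dosed at 1000 mg/kg × 2.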

Plasmodium berghei [7] = experiment: Antimalarial activity against Plasmodium berghei str. ANKA infected in mouse assessed as cure rate at 100 mg/kg, po administered as three daily dose; format: functional, organism-based; design: dose 100 mg/kg
Procedure, shortened: (§2)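 Oral dosing once a day for three consecutive days to female NMRI mice infected with P. berghei GFP ANKA strain. n = 3 mice per dose, data from 2–3 independent experiments. Parasitemia inhibition read on day 4 postinfection. Mean survival days and the percentage of cured animals were recorded.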

Trypanosoma cruzi [8] = experiment: Selectivity ratio of IC50 for Plasmodium falciparum K1 to IC50 for Trypanosoma cruzi; format: functional
[9] = Terminal-half life in iv dosed Sprague-Dawley rat; format: ADME, organism-based; settings: in vivo, read-out: beta t1/2 (converted)
Procedure, shortened: (§3)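 Male Sprague–Dawley rats received 2.8 mg/kg intravenously or 21.5 mg/kg orally, and the plasma concentration–time profile was followed. Oral bioavailability and terminal half-life after iv dosing were derived.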

Leishmania donovani [10] = experiment: Selectivity ratio of IC50 for Plasmodium falciparum K1 to IC50 for Leishmania donovani; format: functional
Plasmodium berghei [11] = experiment: Antimalarial activity against Plasmodium berghei ANKA expressing green fluorescent protein infected in NMRI mouse assessed as cure rate at 30 mg/kg, po qd administered for 3 consecutive days; format: functional; procedure, shortened: as §2
Plasmodium berghei [12] = experiment: Antimalarial activity against Plasmodium berghei ANKA expressing green fluorescent protein infected in NMRI mouse assessed as growth inhibition at 30 mg/kg, po qd administered for 3 consecutive days measured on day 4 post parasitic infection; format: functional; settings: 96 h, read-out: GI; procedure, shortened: as §2
Blood = experiment: Cytotoxicity in G6PD-deficient human blood assessed as hemolysis; format: tissue-based
[13] = biological target: D(3) dopamine receptor (Homo sapiens) (UniProt P35462); experiment: Inhibition of human recombinant D3 receptor at 1 uM
Chain of D(3) dopamine receptor (Homo sapiens) (P35462 whole entry): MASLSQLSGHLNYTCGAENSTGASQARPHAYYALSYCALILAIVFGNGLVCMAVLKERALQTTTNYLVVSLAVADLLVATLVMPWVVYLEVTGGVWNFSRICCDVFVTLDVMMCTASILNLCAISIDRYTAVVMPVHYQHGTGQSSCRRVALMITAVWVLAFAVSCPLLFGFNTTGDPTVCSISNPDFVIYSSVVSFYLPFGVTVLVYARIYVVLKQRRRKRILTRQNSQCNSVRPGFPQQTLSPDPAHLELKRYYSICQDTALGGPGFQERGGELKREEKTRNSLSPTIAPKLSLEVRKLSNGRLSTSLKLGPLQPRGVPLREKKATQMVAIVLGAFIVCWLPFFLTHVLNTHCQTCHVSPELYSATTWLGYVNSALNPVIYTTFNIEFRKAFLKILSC
Procedure, shortened: (§4)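 Binding assays were run against a panel of 80 receptors at 1 μM compound. Percent inhibition was read for human recombinant receptors.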

[14] = Toxicity in S9 fraction at 2 uM by micronucleus test; format: subcellular; settings: s9, 2 µM
Procedure, shortened: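 In vitro micronucleus test at 2.0 μM, run both without and with S9.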

Mus musculus [15] = experiment: Toxicity in NMRI mouse infected with Plasmodium berghei ANKA expressing green fluorescent protein assessed as lethality at 2000 mg/kg, po qd administered for 3 consecutive days; format: organism-based; design: dose 2000 mg/kg, route oral; settings: in vivo
Plasmodium berghei [16] = experiment: Antimalarial activity against Plasmodium berghei ANKA expressing green fluorescent protein infected in NMRI mouse assessed as growth inhibition at 10 mg/kg, po qd administered for 3 consecutive days measured on day 4 post parasitic infection; format: functional; settings: 96 h, read-out: GI; procedure, shortened: as §2
Plasmodium berghei [17] = experiment: Antimalarial activity against Plasmodium berghei ANKA infected in NMRI mouse at 100 mg/kg, po administered as single dose; format: functional
Procedure, shortened: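 Female NMRI mice infected with P. berghei ANKA strain were given a single oral dose of 100 mg/kg. Three independent experiments were run with n = 3 mice per experiment. Inhibition of parasitemia and mean survival days are averaged across the experiments.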

Plasmodium berghei [18] = experiment: Antimalarial activity against Plasmodium berghei ANKA expressing green fluorescent protein infected in NMRI mouse assessed as cure rate at 100 mg/kg, po qd administered for 3 consecutive days; format: functional; procedure, shortened: as §2
[19] = Toxicity in S9 fraction at 1000 uM by chromosomal aberration test; format: subcellular; settings: s9, 1000 µM
Procedure, shortened: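 Chromosome aberration test at 1000 μM, run both without and with S9 metabolic activation.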

[20] = Oral bioavailability in Sprague-Dawley rat; format: ADME, organism-based; settings: in vivo; procedure, shortened: as §3
Plasmodium berghei [21] = experiment: Antimalarial activity against Plasmodium berghei ANKA expressing green fluorescent protein infected in NMRI mouse assessed as growth inhibition at 100 mg/kg, po qd administered for 3 consecutive days measured on day 4 post parasitic infection; format: functional; settings: 96 h, read-out: GI; procedure, shortened: as §2
[22] = Selectivity index, ratio of IC50 for rat L6 cells to IC50 for Plasmodium falciparum K1; format: toxicity, cell-based; settings: read-out: Ratio IC50
Procedure, shortened: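 Selectivity index is IC50 against L-6 cells divided by IC50 against chloroquine/pyrimethamine-resistant P. falciparum K1. Each IC50 is the mean of two independent assays.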

Plasmodium berghei [23] = experiment: Antimalarial activity against Plasmodium berghei NK-65 infected in ICR mouse assessed as survival days at 100 mg/kg, po administered as single dose (reference value: 6 days); format: functional
Procedure, shortened: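 Female ICR mice infected with P. berghei NK-65 received a single oral dose of 100 mg/kg on day 1. The compound was given as a suspension in 5% glucose/10% ethanol or in 7% Tween 80/3% ethanol. Parasitemia was read on day 4 as percent reduction relative to untreated controls, and mean survival days were recorded.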

[24] = Biodistribution in mouse urine at 100 mg/kg, po administered as single dose; format: ADME, organism-based; design: dose 100 mg/kg, route oral; settings: in vivo
Procedure, shortened: (§5)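 Mice received a single oral dose of 100 mg/kg. Urine, eyes and organs were then checked by eye for the purple/blue colour of the compound formulation.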

Plasmodium berghei [25] = experiment: Antimalarial activity against Plasmodium berghei ANKA infected in NMRI mouse assessed as survival days at 100 mg/kg, po administered as single dose; format: functional
Procedure, shortened: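 Female NMRI mice infected with P. berghei ANKA received a single oral dose of 100 mg/kg. Three independent experiments were run with 3 mice each. Mean survival days were averaged across the experiments.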

Mus musculus [26] = experiment: Biodistribution in mouse eyes at 100 mg/kg, po administered as single dose; format: ADME, organism-based, Eye; design: dose 100 mg/kg, route oral; settings: in vivo; procedure, shortened: as §5
[27] = biological target: T1, Adenosine receptor A3 (Homo sapiens) (UniProt P0DMS8); experiment: Inhibition of human recombinant A3 receptor at 1 uM; procedure, shortened: as §4
T1 sequence (whole entry): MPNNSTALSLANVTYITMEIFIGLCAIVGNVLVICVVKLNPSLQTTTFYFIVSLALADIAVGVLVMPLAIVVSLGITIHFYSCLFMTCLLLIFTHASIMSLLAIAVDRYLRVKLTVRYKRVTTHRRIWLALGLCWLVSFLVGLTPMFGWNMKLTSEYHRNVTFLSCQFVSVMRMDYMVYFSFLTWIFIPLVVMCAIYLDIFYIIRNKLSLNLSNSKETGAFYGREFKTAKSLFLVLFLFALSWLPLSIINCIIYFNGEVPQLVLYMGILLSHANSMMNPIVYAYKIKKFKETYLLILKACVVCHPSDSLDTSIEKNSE

Plasmodium berghei [28] = experiment: Antimalarial activity against Plasmodium berghei ANKA expressing green fluorescent protein infected in NMRI mouse assessed as survival days at 100 mg/kg, po qd administered for 3 consecutive days; format: functional; procedure, shortened: as §1
Mus musculus [29] = experiment: Phototoxicity against mouse at 300 mg/kg, po; format: organism-based; design: dose 300 mg/kg, route oral; settings: in vivo
Procedure, shortened: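 Mice dosed orally at 300 mg/kg were assessed for phototoxicity.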

Plasmodium berghei [30] = experiment: Antimalarial activity against Plasmodium berghei ANKA expressing green fluorescent protein infected in NMRI mouse assessed as survival days at 10 mg/kg, po qd administered for 3 consecutive days; format: functional; procedure, shortened: as §1
L6 = experiment: Cytotoxicity against rat L6 cells; format: cell-based
Procedure, shortened: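 Cytotoxicity was tested against L-6 rat myoblasts, with IC50 determined. Values are the mean of two independent assays.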

[31] = system: Trypanosoma brucei rhodesiense; experiment: Antiparasitic activity against Trypanosoma brucei rhodesiense; format: functional, organism-based

Compound: CCN(CC)c1ccc2nc3c4ccccc4/c(=N\c4ccncc4)cc-3oc2c1
- Ratio IC50 [1]: > 1000
- IC50 (Trypanosoma cruzi [2]): 11.3 µM
- inhibition in vivo at 100 mg/kg (Plasmodium berghei [3]): > 99.9%
- IC50 (Leishmania donovani [4]): 6.5 µM
- MSD (Plasmodium berghei [5]): 27.2 days
- IC50 (Plasmodium falciparum): 0.0076 µM
- Activity [6]: Non-toxic
- Activity (Plasmodium berghei [7]): Active
- Ratio IC50 (Trypanosoma cruzi [8]): > 1000
- half-life [9]: 5.5 h
- Ratio IC50 (Leishmania donovani [10]): > 1000
- Activity (Plasmodium berghei [11]): 78%
- inhibition in vivo at 30 mg/kg (Plasmodium berghei [12]): 99%
- Activity (Blood): Non-toxic
- inhibition [13]: 80%
- Activity [14]: Non-toxic
- Activity (Mus musculus [15]): Non-toxic
- inhibition in vivo at 10 mg/kg (Plasmodium berghei [16]): 26%
- inhibition in vivo at 100 mg/kg (Plasmodium berghei [17]): 99%
- Activity (Plasmodium berghei [18]): 100%
- Activity [19]: Non-toxic
- bioavailability [20]: 30%
- inhibition in vivo at 100 mg/kg (Plasmodium berghei [21]): > 99.9%
- selectivity ratio [22]: 7330
- MSD (Plasmodium berghei [23]): 14.6 days
- Drug uptake [24]: Not Active
- MSD (Plasmodium berghei [25]): 16 days
- Drug uptake (Mus musculus [26]): Not Active
- inhibition [27]: 80%
- MSD (Plasmodium berghei [28]): >30 days
- Activity (Mus musculus [29]): Non-toxic
- MSD (Plasmodium berghei [30]): 4 days
- IC50 (L6): 55.7 µM
- IC50 [31]: 36 µM
